Our source for the inhibition and fold change (FC) values is ChEMBL document CHEMBL5653631, “A Potent and Selective ULK1 Inhibitor Suppresses Autophagy and Sensitizes Cancer Cells to Nutrient Stress” (iScience, 2018).

By inhibition is commonly meant the change of the read-out against control, counted positive when it falls.

Test [1] deals with RAC-gamma serine/threonine-protein kinase (Homo sapiens) (UniProt Q9Y243). Description: Inhibition of human recombinant AKT3 at 40 nM in presence of ATP by radiometric assay relative to control. An outline of the steps: (§1)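 Panel of 327 recombinant human kinases in radiometric activity assays, each screened in duplicate at a single inhibitor concentration; percent activity remaining relative to vehicle control, percent inhibition taken as 100 minus activity remaining.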

Test [2] has as its target T1, Serine/threonine-protein kinase tousled-like 1 (Homo sapiens) (UniProt Q9UKI8).
T1 sequence (whole entry): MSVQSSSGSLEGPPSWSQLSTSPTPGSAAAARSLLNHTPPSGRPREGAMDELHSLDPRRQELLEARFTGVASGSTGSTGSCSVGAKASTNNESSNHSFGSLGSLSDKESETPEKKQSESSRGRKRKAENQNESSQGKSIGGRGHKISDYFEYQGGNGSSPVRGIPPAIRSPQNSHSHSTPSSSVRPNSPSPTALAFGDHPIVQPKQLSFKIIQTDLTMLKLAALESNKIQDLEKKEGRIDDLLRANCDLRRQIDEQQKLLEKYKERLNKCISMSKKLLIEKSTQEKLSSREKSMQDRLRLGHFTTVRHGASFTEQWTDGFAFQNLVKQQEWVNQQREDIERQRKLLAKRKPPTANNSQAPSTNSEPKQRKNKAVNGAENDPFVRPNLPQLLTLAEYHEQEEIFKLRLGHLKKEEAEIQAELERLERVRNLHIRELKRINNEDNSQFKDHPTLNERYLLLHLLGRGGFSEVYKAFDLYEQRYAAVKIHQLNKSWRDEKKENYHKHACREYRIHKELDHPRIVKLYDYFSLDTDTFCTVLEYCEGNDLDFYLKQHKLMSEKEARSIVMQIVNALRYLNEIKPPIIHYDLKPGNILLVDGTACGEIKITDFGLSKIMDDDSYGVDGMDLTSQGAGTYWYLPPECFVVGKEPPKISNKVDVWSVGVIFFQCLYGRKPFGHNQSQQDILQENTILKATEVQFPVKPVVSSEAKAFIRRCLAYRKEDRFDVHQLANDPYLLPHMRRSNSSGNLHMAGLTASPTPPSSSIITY
Description: Inhibition of human recombinant TLK1 at 40 nM related to control ULK1.

Test [3] addresses T2, Serine/threonine-protein kinase A-Raf (Homo sapiens) (UniProt P10398).
T2 sequence (whole entry): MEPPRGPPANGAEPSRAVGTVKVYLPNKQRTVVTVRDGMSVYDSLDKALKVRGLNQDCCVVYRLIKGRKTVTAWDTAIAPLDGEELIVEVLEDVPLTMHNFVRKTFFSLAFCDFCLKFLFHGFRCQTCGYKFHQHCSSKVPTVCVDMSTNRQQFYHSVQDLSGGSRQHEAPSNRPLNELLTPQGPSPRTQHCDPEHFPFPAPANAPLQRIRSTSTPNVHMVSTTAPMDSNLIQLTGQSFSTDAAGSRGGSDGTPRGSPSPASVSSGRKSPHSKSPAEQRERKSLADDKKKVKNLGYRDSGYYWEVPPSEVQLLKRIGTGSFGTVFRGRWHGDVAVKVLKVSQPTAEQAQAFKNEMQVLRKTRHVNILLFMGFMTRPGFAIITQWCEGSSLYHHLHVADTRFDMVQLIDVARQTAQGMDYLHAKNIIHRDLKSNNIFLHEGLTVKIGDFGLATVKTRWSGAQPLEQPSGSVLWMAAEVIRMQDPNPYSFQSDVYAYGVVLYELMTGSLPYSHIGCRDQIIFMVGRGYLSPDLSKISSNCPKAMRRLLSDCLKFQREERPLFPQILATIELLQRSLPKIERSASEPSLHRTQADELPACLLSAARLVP
Put plainly: Inhibition of human recombinant ARAF at 40 nM related to control ULK1. In short, it runs like this: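 Radiometric activity assays in a panel of 327 human recombinant kinases, each run in duplicate at one inhibitor concentration. Activity remaining is expressed as percent of vehicle control, and percent inhibition is calculated as 100% minus percent activity remaining.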

For test [4], the target named is MAP/microtubule affinity-regulating kinase 3 (Homo sapiens) (UniProt P27448). Put plainly: Inhibition of human recombinant MARK3 at 40 nM related to control ULK1.
Test [5] has as its target T3, Receptor-interacting serine/threonine-protein kinase 1 (Homo sapiens) (UniProt Q13546).
T3 sequence (whole entry): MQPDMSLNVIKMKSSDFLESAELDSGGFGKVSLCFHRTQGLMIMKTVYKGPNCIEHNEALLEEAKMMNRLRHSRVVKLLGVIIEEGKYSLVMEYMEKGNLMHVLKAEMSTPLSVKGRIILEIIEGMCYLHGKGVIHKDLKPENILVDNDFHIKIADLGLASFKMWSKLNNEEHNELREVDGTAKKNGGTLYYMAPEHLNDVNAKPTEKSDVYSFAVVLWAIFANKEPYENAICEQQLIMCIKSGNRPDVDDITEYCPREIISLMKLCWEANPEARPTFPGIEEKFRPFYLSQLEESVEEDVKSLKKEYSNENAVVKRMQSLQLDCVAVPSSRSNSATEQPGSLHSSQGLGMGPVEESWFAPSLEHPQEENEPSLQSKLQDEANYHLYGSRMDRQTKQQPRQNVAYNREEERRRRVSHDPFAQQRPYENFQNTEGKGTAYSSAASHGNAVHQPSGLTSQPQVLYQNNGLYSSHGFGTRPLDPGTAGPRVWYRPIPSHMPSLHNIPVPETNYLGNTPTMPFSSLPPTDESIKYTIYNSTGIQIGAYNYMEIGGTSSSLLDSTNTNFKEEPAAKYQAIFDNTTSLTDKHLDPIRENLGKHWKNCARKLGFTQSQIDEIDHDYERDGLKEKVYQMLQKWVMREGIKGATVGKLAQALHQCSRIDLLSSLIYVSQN
Put plainly: Inhibition of human recombinant RIPK1 at 15 nM related to control ULK1.

For test [6], the target named is RAC-gamma serine/threonine-protein kinase (Homo sapiens) (UniProt Q9Y243). Description: Inhibition of human recombinant AKT3 at 15 nM in presence of ATP by radiometric assay relative to control. An outline of the steps:
as §1

Test [7] addresses Protein kinase C eta type (Homo sapiens) (UniProt P24723). Put plainly: Inhibition of human recombinant PKCH at 15 nM in presence of ATP by radiometric assay relative to control.

Chain of RAC-gamma serine/threonine-protein kinase (Homo sapiens) (Q9Y243 whole entry): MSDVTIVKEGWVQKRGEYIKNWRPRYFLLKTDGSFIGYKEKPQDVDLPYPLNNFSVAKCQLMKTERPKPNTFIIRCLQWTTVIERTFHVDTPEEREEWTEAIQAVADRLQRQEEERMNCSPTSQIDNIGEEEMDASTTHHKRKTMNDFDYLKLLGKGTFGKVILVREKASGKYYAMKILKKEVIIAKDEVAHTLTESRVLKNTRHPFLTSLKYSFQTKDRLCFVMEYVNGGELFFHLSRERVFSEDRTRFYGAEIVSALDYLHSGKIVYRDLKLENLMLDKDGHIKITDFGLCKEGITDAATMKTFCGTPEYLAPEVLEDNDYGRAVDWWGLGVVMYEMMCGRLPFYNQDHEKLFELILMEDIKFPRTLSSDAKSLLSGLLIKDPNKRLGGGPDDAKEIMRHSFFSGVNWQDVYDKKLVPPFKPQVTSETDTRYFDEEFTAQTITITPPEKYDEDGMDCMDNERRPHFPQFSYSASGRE
Chain of Protein kinase C eta type (Homo sapiens) (P24723 whole entry): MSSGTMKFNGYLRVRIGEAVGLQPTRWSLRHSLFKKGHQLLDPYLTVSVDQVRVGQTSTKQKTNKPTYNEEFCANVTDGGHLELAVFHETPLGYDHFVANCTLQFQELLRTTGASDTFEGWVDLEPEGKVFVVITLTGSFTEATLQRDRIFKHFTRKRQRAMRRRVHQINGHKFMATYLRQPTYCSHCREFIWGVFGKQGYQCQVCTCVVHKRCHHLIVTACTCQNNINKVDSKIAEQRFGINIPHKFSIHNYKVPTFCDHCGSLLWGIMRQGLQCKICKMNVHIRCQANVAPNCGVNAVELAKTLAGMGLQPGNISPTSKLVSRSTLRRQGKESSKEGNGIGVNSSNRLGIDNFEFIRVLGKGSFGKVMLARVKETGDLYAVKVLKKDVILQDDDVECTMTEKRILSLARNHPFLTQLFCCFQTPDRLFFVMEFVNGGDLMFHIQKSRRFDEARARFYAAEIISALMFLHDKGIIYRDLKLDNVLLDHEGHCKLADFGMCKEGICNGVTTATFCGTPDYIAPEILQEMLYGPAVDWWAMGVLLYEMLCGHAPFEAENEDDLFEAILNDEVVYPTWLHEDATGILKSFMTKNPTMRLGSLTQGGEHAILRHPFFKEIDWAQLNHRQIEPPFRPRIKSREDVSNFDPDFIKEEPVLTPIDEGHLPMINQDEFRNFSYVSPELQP
Chain of MAP/microtubule affinity-regulating kinase 3 (Homo sapiens) (P27448 whole entry, looked up): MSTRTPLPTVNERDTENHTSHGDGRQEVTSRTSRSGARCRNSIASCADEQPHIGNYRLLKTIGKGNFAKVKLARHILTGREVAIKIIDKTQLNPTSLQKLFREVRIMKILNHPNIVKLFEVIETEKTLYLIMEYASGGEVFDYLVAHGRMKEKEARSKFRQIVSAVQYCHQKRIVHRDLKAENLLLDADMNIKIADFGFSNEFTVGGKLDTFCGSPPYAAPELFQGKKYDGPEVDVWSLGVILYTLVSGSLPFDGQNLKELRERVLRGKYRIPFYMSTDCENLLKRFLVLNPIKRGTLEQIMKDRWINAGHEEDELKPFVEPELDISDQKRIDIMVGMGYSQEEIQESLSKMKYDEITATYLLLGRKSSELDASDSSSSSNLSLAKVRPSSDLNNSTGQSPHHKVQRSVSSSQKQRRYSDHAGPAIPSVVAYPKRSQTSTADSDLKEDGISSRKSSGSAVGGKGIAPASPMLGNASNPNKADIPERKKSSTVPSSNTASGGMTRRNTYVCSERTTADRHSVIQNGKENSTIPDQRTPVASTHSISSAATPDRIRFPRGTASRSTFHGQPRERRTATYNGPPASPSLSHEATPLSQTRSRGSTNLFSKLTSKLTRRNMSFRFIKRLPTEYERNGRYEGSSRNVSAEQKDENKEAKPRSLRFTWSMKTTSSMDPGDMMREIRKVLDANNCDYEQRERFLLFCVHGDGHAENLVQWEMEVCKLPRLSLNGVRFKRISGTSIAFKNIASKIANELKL

As to `O=C(N[C@@H](C1CC1)C(F)(F)F)c1cc(-c2cnn3cc(-c4ccc(F)cc4)cnc23)cs1`, the inhibition in test [1] was 2%. The fold change (FC) in test [2] amounted to 0; in test [3], 0; in test [4] it was 0.21.
For `CC(C)[C@H](NC(=O)c1cc(-c2cnn3cc(-c4ccc(OCCN5CCCCC5)cc4)cnc23)cs1)C(F)(F)F`, the fold change (FC) in test [5] amounted to 0.01. Besides, the figures for the inhibition in test [6] and in test [7] were 8% and 0%, respectively.
